Assay outcomes: PubChem BioAssay, several laboratories
S100A4 MyoIIA – blocks human S100A4 binding to myosin IIA peptide; inhibition, % at 10.7 µM; AID 652163; P26447; actives 0.14% (n = 360,000); S100A4/TAMRA-MyoIIA peptide fluorescence polarization;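 active means mean inhibition of at least 70% across replicates, with every replicate also reaching that level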
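Test system: S100A4 monomer protein; Medium: HEPES pH 7.2 with CaCl2, KCl, NaCl, DTT, Triton; Probe or stimulus: TAMRA-labelled myosin IIA heavy-chain peptide probe, 5 nM; Doses: one dose per compound; Times: polarization read 5 min after assay mix addition, stable 5–60 min; Benchmarks: neutral control DMSO, positive control TFP.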
PKA-R1A activ – PKA-R1A complex activation; P00514+P68181; PKA-R1A dissociation, Cy5-IP20 fluorescence polarization; scaled: DMSO 0%, 113 µM cGMP 100%; activation, % at 11.4 µM; actives 0.083% (n = 340,000); AID 504707;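 active means percent activation above the mean of all tested compounds plus 3 SD, cut at about 19% in these data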;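 further: higher means more PKAc released from R1A so a rise in polarization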
SIRT5 inh – blocks human SIRT5 desuccinylation of peptide; inhibition, % at 15 µM; Q9NXA8; actives 1.1% (n = 330,000); Purified SirT5, succinyl-peptide AMC, trypsin-coupled fluorescence; in the data active means inhibition above about 15%
Target sequence (Q9NXA8 whole entry, looked up): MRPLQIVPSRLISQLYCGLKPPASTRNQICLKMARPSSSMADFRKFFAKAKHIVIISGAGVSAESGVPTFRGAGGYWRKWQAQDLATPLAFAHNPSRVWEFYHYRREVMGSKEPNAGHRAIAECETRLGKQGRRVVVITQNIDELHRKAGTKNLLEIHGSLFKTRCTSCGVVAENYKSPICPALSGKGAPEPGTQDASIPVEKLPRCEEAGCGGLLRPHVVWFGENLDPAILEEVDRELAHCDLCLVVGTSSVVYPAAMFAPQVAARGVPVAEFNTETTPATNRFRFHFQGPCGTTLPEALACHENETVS
CRFR2-BP antag – CRF-BP/CRF-R2 complex antagonism; inhibition, % at 11.8 µM; AID 588475; HEK293 CRF-R2/CRF-BP, CRF-induced calcium fluorescence; actives 0.59% (n = 350,000);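 active means inhibition of the ligand-induced calcium signal above about 50% at the single tested concentration, limit read from the data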
PKA-R2B activ – PKA-R2B complex activation | actives 0.079% (n = 340,000) | activation, % at 11.4 µM | PKA-R2B holoenzyme dissociation, Cy5-IP20 fluorescence polarization; R2B truncated from residue 108, S112A mutant; 0% DMSO only, 100% 113 µM cGMP | AID 504700;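 active means activation above a cutoff set at the mean over all compounds plus 3 SD, cut at about 18% in these data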;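 further: higher means more holoenzyme dissociation and a rise in polarization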
Target sequence (P31323 whole entry, looked up, other chains not shown, the tested form may be a part): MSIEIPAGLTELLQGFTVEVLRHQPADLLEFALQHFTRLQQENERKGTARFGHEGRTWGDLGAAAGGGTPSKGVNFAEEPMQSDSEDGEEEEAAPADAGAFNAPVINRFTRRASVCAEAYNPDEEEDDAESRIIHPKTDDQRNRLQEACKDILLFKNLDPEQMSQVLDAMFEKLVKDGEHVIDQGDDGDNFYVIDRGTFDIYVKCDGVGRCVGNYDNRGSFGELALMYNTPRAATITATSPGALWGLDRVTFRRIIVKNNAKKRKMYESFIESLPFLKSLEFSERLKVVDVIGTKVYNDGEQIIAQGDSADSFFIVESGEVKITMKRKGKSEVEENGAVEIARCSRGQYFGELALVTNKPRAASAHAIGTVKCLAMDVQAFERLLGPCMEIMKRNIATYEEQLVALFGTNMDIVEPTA
* hit, by the source's call; / = no result shown; + = active, no number; ! = repeats disagree. Rows were chosen to be rich in hits. Some 1.5% of all compounds tested hit in one or more screens of this group.

SMILES | S100A4 MyoIIA | PKA-R1A activ | SIRT5 inh | CRFR2-BP antag | PKA-R2B activ
O=c1oc2ccccc2nc1/C=C(\O)c1ccccc1 | 3.0 | / | 1.3 | -31.0 | /
O=C(NCC1CCCCC1)[C@@H]1[C@@H](CO)[C@@H]2Cn3c(cccc3=O)[C@@H]2N1C(=O)CC1CC1 | 1.1 | / | -2.0 | / | /
COc1ccc(S(=O)(=O)N(C)C[C@H]2Oc3ncc(-c4ccncc4)cc3C(=O)N([C@@H](C)CO)C[C@H]2C)cc1 | 90.1* | / | -2.8 | / | /
O=C(NC(=O)c1ccccc1O)c1ccc(C(F)(F)F)cc1 | -1.2 | / | -5.0 | 52.0* | /
C[C@H](CO)N1C[C@H](C)[C@H](CN(C)C(=O)Cc2ccccc2)Oc2cc(C3=CCCCC3)ccc2S1(=O)=O | 10.3 | / | 15.4* | / | /
Cc1ccc(-n2nnnc2SCc2nnc(-c3ccccc3Br)o2)c(C)c1 | -9.5 | 6.9 | 0.1 | 86.6* | -2.7
C[C@@H]1CN([C@@H](C)CO)C(=O)CCCn2nncc2CO[C@H]1CN(C)C(=O)C1CCCCC1 | 0.5 | 11.5 | 28.8*! | -7.2 | 1.1
C[C@H]1CN([C@@H](C)CO)C(=O)Cc2cc(NS(C)(=O)=O)ccc2O[C@@H]1CN(C)S(C)(=O)=O | 0.3 | / | -0.5 | / | /
Nc1nc(F)nc2c1ncn2[C@@H]1O[C@H](CO)[C@@H](O)[C@@H]1O | 1.8 | 2.9 | 8.0 | 50.2* | -12.1
C[C@@H]1CN([C@H](C)CO)C(=O)Cc2cc(NC(=O)C3CCCCC3)ccc2O[C@H]1CN(C)C(=O)Nc1ccc(F)cc1 | 22.1 | / | 4.7 | / | /
O=C(C[C@H]1CC[C@H]2[C@@H](COC[C@@H](O)CN2S(=O)(=O)c2ccccc2)O1)Nc1ccc(-c2ccccc2)cc1 | -0.5 | / | 17.8* | / | /
COc1ccc(C2C3(C#N)C(N)=NC(OC)(OC)C23C#N)cc1 (stereo not drawn) | -6.9 | -4.6 | 18.3* | -1.0 | -0.3
O=C(CSc1ncn[nH]1)Nc1cc(S(=O)(=O)N2CCCC2)ccc1Cl | 1.0 | 0.1 | -1.5 | 50.0* | -3.5
CCCOc1ccc(/C=N/NC(=O)CN2CCCCC2)cc1 | 1.5 | -15.3 | 1.5 | -2.4 | 0.9
CCC(=O)N1CC(=O)N2[C@H](CO)[C@H](c3ccc(C#CCC(C)C)cc3)[C@@H]2C1 | -2.6 | / | 15.7* | / | /
Cc1ccc(C(=O)OCC(=O)c2cc(C)n(CC3CCCO3)c2C)cc1 (stereo not drawn) | -22.9 | -4.8 | -3.2 | 79.2* | -14.5
Cc1ccn2cc(CSc3ccccc3N)nc2c1 | / | 2.9 | / | 61.1* | -3.0
CCN(CC)CCNC(=O)CCN1N=C(c2ccccc2)CCC1=O | -4.9 | -8.2 | 25.9* | 7.4 | 3.4
CCCNS(=O)(=O)c1cccc(C(=O)NC2CCCc3ccccc32)c1 (stereo not drawn) | / | 3.0 | / | 51.9* | 0.5
C[C@H]1CCCCO[C@H](CN(C)C(=O)Nc2ccccc2)[C@@H](C)CN([C@@H](C)CO)C(=O)c2cc(NS(=O)(=O)c3ccc(Cl)cc3)ccc2O1 | -15.0 | / | 9.3 | / | /
C[C@@H]1CN([C@@H](C)CO)C(=O)c2ccccc2-c2ccccc2CO[C@H]1CN(C)C(=O)C1CC1 | 10.1 | / | -2.1 | / | /
Cc1nc2ccc(NC(=O)CS(=O)(=O)c3ccc(F)cc3)cc2s1 | 0.9 | -7.5 | -0.6 | -7.2 | -18.9
N#CCCN(C(=O)COC(=O)c1ccc2c(c1)NC(=O)CS2)c1ccc2c(c1)OCCO2 | 1.4 | 5.5 | 37.1* | -13.1 | 2.5
Cc1ccc(S(=O)(=O)N2CCOCC2)cc1C(=O)NC1CCN(Cc2ccccc2)CC1 | -7.2 | -0.9 | -4.7 | 56.3* | 1.7
O=C(N[C@H]1C=C[C@@H](CC(=O)N2CCOCC2)O[C@@H]1CO)c1ccccn1 | 10.0 | / | -1.2 | / | /
SMILES | S100A4 MyoIIA | PKA-R1A activ | SIRT5 inh | CRFR2-BP antag | PKA-R2B activ
C[C@@H]1CCCCO[C@@H](CN(C)Cc2ccc(C(F)(F)F)cc2)[C@H](C)CN([C@@H](C)CO)C(=O)c2cc(NC(=O)NC3CCCCC3)ccc2O1 | 2.5 | / | 1.3 | / | /
COc1ccc2c3c([nH]c2c1)[C@@H](CO)N(C(=O)C1CC1)CC31CN(C(=O)c2ccncc2)C1 | 5.9 | / | 1.0 | / | /
CCCCn1c(N)c(N(CC(C)C)C(=O)Cc2ccc(S(=O)(=O)N3CCOCC3)s2)c(=O)[nH]c1=O | -4.4 | 2.6 | 0.3 | -53.2 | 17.3
O=C(N[C@H]1CC1c1ccccc1)c1ccc([N+](=O)[O-])cc1 (stereo partly drawn) | 4.8 | 8.7 | -3.3 | 23.8 | 7.5
O=C(O)c1ccccc1-c1c2cc(I)c(=O)c(I)c-2oc2c(I)c(O)c(I)cc12 | + | 2.9 | 29.4* | -254.5 | 5.4
CC(C)CC#Cc1ccc([C@@H]2[C@@H](CO)N3C(=O)CN(C(=O)CN4CCOCC4)C[C@@H]23)cc1 | -0.9 | / | 17.4* | / | /
C[C@@H]1CN([C@H](C)CO)C(=O)c2cc(NS(=O)(=O)c3ccccc3)ccc2O[C@@H](C)CCCCO[C@@H]1CN(C)S(=O)(=O)c1cccs1 | -6.5 | / | 2.3 | / | /
Cc1cccc(-c2c3c(=O)n(C)c(=O)n(C)c3cn2-c2ccc(O)cc2)c1 | / | -4.5 | / | 16.5 | -11.7
CC(C)NC(=O)Nc1ccc2c(c1)C(=O)N([C@H](C)CO)C[C@H](C)[C@H](CN(C)Cc1ccc(-c3ccccc3)cc1)O2 | 6.3 | / | 30.9* | / | /
O=S1(=O)CC(N2CCCCC2)CN1Cc1cn(Cc2ccccc2)nn1 (stereo not drawn) | -7.6 | / | -5.4 | / | /
Cc1cccc(COC[C@H](Cc2ccccc2)N2CCN(C(=O)c3cc(Cl)cc(Cl)c3)CCC2=O)c1 | -3.2 | / | 40.9* | / | /
C/C=C/c1ccc2c(c1)O[C@H](CN(C)C(=O)NC1CCCC1)[C@H](C)CN([C@H](C)CO)S2(=O)=O | 12.7 | -24.4 | 15.8*! | -3.7 | -13.3
COCC#Cc1cnc2c(c1)C(=O)N([C@@H](C)CO)C[C@H](C)[C@@H](CN(C)C(=O)C1CC1)O2 | 10.6 | / | 8.5 | / | /
Cc1ccc(S(=O)(=O)Nc2ccc3c(c2)C(=O)N([C@@H](C)CO)C[C@H](C)[C@H](CN(C)Cc2ccc(C(F)(F)F)cc2)OCCCC[C@H](C)O3)cc1 | 4.8 | / | 15.1* | / | /
CC(=O)NC1=NN(C(C)=O)C(C)(c2ccc(Br)cc2)S1 (stereo not drawn) | 5.9 | -5.1 | 1.0 | -14.0 | -15.5
O=C(NCCc1ccc(F)cc1)Nc1ccc([N+](=O)[O-])cc1 | -3.2 | -5.8 | 4.2 | 21.6 | 1.9
CNC(=O)C[C@H]1CC[C@H]2[C@@H](COc3ccc(NC(=O)c4cccc(F)c4)cc3C(=O)N2C)O1 | 1.7 | / | 1.8 | / | /
CCOC(=O)CC1=NN(c2ccccc2)C(=O)C1 | -1.2 | -4.6 | -2.6 | -4.0 | 12.5
CCOC(=O)N1CCN(S(=O)(=O)c2ccc(C)c(C(=O)NC3CCCCC3)c2)CC1 | 127.3* | -17.1 | 3.4 | -4.6 | -7.5
